Experimental data published in ChEMBL document CHEMBL3108700, “Designing anti-inflammatory drugs from parasitic worms: a synthetic small molecule analogue of the Acanthocheilonema viteae product ES-62 prevents development of collagen-induced arthritis” (J Med Chem, 2013).
Active and inactive are the calls of the source. The rule behind the calls is not given here.

Legend:
[1] = molecular target: T1, Toll-like receptor 4 (Mus musculus) (UniProt Q9QUK6); assay: Inhibition of TLR4 in ovalbumin pulsed BALB/c mouse BMDC co-cultured with DO-11.10 CD4+ T cells assessed as reduction of LPS-induced IL-17 production at 5 ug/mL after 3 days by ELISA; format: cell-based; conditions: T-cell
T1 sequence (whole entry): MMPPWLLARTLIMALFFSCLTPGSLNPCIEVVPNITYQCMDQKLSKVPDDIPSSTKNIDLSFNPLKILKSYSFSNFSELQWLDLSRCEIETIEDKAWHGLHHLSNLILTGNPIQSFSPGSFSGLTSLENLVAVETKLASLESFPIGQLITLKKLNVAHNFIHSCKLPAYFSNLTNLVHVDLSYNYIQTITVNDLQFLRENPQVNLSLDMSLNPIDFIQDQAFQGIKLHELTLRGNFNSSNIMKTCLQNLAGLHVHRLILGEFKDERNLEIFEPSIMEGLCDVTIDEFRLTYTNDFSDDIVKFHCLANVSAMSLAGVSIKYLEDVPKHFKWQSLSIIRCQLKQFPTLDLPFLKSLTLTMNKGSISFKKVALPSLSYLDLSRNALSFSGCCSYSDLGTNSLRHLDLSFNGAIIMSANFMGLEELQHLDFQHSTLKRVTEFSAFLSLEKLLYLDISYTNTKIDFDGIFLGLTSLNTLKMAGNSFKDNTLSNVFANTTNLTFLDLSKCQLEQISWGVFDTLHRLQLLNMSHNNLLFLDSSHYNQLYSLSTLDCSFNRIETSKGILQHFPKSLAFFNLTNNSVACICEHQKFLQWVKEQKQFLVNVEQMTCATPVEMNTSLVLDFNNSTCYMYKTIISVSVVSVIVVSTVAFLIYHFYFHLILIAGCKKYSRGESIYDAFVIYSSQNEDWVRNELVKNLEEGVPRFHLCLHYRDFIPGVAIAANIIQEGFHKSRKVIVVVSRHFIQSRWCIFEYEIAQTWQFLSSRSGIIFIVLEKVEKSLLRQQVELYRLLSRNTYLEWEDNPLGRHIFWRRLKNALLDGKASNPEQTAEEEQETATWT
How it was run: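 BALB/c bone marrow DCs ± compound (5 μg/mL) were treated ± S. minnesota LPS and pulsed with OVA peptide (0–300 nM). They were cocultured 3 days with naive CD4+CD62L+ DO.11.10 T cells, and IL-17A was measured by ELISA. Values are mean ± SD of duplicates from two experiments.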

[2] = molecular target: T1, Toll-like receptor 4 (Mus musculus); assay: Inhibition of TLR4 in BALB/c mouse BMDM assessed as reduction of LPS-stimulated IL-6 production at 5 ug/ml preincubated for 18 hrs followed by LPS challenge measured after 24 hrs by ELISA
How it was run: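 BALB/c male bone marrow macrophages were differentiated 7 days with L929 supernatant (≥99% CD11b+/F4/80+). Cells were plated at 2 × 10^5/well in triplicate, rested overnight, and given compounds at 5 μg/mL for 18 h. They were then stimulated with 100 ng/mL S. minnesota LPS, 10 ng/mL Pam3CSK4 (BLP) or 0.01 μM CpG for 24 h. Supernatant IL-12p40 and IL-6 were measured by ELISA (sensitivity 16 pg/mL).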

Mus musculus [3] = assay: Antiinflammatory activity in DBA/1 mouse collagen-induced arthritis model assessed as reduction in number of CD8+ T cells at 50 ug/kg, sc administered 2 days prior to collagen challenge continued till day 21 post collagen challenge; format: functional, organism-based; conditions: T-cell
How it was run: (§1)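 Dosing was 1 μg/dose or PBS given subcutaneously on days −2, 0 and 21 of CIA. Total, CD4+, CD8+ and γδ T cell numbers in draining lymph nodes were counted by flow cytometry for each mouse. Naive mice not exposed to collagen served as a further control (naive n = 7; PBS and treated n = 13).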

Mus musculus [4] = assay: Antiinflammatory activity in DBA/1 mouse collagen-induced arthritis model assessed as reduction in number of CD4+ T cells at 50 ug/kg, sc administered 2 days prior to collagen challenge continued till day 21 post collagen challenge; format: functional, organism-based; conditions: T-cell; how it was run: as §1

inhibition [1]: Active | inhibition [2]: Active
Compound: CN(C)CCS(=O)(=O)Cc1ccc(Br)cc1
Activity (Mus musculus [3]): Active | Activity (Mus musculus [4]): Active
